Results of several laboratories.
DPP4: Dipeptidyl peptidase 4 (DPP4, Homo sapiens, UniProt P27487)
1-deoxy-D-xylulose 5-phosphate reductoisomerase: 1-deoxy-D-xylulose 5-phosphate reductoisomerase (Mycobacterium tuberculosis, UniProt P9WNS1)
pknB: Serine/threonine-protein kinase PknB (pknB, Mycobacterium tuberculosis, UniProt P9WI81)
ENAH: Protein enabled homolog (ENAH, UniProt Q8N8S7)

SMILES | target | assay | setting | measurement | value
CN1[C@H]2CC[C@@H]1[C@@H](c1cc(-c3ccccc3)no1)[C@H](OC(c1ccc(F)cc1)c1ccc(F)cc1)C2 | Transporter (Slc6a2, Rattus norvegicus, UniProt Q63380) | ligand displacement, radioligand | cell membranes | Ki | 0.413 µM
CC(C)[C@H](N)C(=O)N1CCC[C@H]1C(=O)N[C@H](C(=O)N1CCC[C@H]1C(=O)N[C@H](C(=O)O)[C@@H](C)O)C(C)C | DPP4 | enzyme activity, inhibitor, absorbance | pH 8 | IC50 | 131 µM
CC(=O)N(O)CCC(c1ccc(-c2ccsc2)cc1)P(=O)(O)O (centres unmarked) | 1-deoxy-D-xylulose 5-phosphate reductoisomerase | enzyme activity, inhibitor, absorbance | pH 7.5 | IC50 | 5.7 µM
CC(C)(C)OC(=O)N1CCN(c2ccc(Nc3nccc(-c4ccccc4)n3)cc2C(F)(F)F)CC1 | pknB | enzyme activity, inhibitor |  | IC50 | > 20 µM
CC(=O)N[C@@H](CO)C(=O)N[C@@H](Cc1ccccc1)C(=O)N[C@@H](CCC(=O)O)C(=O)N[C@@H](Cc1ccccc1Cl)C(=O)N1CCC[C@H]1C(=O)N1CCC[C@H]1C(=O)N1CCC[C@H]1C(=O)N1CCC[C@H]1C(=O)N[C@H](C(=O)N[C@@H](CCC(=O)O)C(=O)N[C@@H](CC(=O)O)C(=O)N[C@@H](CC(=O)O)C(=O)N[C@@H](CC(C)C)C(N)=O)[C@@H](C)O | ENAH | binding, fluorescence |  | Kd | 1.43 µM
CC(=O)N(O)CCC(c1ccc(-c2cccc(C)c2)cc1)P(=O)(O)O (centres unmarked) | 1-deoxy-D-xylulose 5-phosphate reductoisomerase | enzyme activity, inhibitor, absorbance | pH 7.5 | IC50 | 2.4 µM
CC(C)[C@H](N)C(=O)N1CCC[C@H]1C(=O)N[C@H](C(=O)N1CCC[C@H]1C(=O)N[C@@H](Cc1ccc(O)cc1)C(=O)O)C(C)C | DPP4 | enzyme activity, inhibitor, absorbance | pH 8 | IC50 | 80.7 µM
CC(=O)N[C@@H](CO)C(=O)N[C@@H](Cc1ccccc1)C(=O)N[C@@H](CCC(=O)O)C(=O)N[C@@H](Cc1ccccc1Cl)C(=O)N1CCC[C@H]1C(=O)N1CCC[C@H]1C(=O)N1CCC[C@H]1C(=O)N1CCC[C@H]1C(=O)O | ENAH | binding, fluorescence |  | Kd | 4.6 µM
COc1cccc(-c2ccnc(Nc3ccc(N4CCN(C(=O)OC(C)(C)C)CC4)c(C(F)(F)F)c3)n2)c1 | pknB | enzyme activity, inhibitor |  | IC50 | > 20 µM
CC(C)[C@H](N)C(=O)N1CCC[C@H]1C(=O)N[C@H](C(=O)N1CCC[C@H]1C(=O)NCC(=O)O)C(C)C | DPP4 | enzyme activity, inhibitor, absorbance | pH 8 | IC50 | 84.9 µM
CC(=O)N(O)CCC(c1ccc(-c2c(C)noc2C)cc1)P(=O)(O)O (centres unmarked) | 1-deoxy-D-xylulose 5-phosphate reductoisomerase | enzyme activity, inhibitor, absorbance | pH 7.5 | IC50 | 21.5 µM
